Measurements: article PMC3349182 (British Journal of Cancer, 2012)

Experiments:
[1] = Food-effect investigation; assay type: in vivo, human
Summary of the method: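 At the MTD, patients were randomised to take the cycle 1 day 15 dose fed (after a high-fat meal) or fasted (overnight fast ⩾10 h). The day 22 dose was taken in the reverse state, with no food for 4 h after either dose. Plasma levels were measured by LC-MS/MS. The 90% CIs for log-transformed fed/fasted Cmax and AUC0-24 were derived by ANOVA; 80–125% was taken as no food effect.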

[2] = test system: patients with advanced radioiodine-refractory differentiated thyroid cancer; settings: preliminary results, phase II; ref Sherman et al, 2011; cited from earlier work
[3] = test system: patients with advanced, refractory solid tumours; test: Anti-tumour efficacy by Response Evaluation Criteria in Solid Tumours; assay type: in vivo, human
Summary of the method: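 Patients took oral drug once daily on an empty stomach after an overnight fast, with only clear fluids within 2 h of dosing. Dosing was continuous in 28-day cycles until progressive disease or unacceptable toxicity. Tumour response was assessed by RECIST measurements, with CT imaging.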

[4] = test system: patients with advanced, refractory solid tumours; test: Phase I dose escalation: toxicity; assay type: in vivo, human
Summary of the method: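 Oral dosing was once daily in 28-day cycles, escalating by an accelerated design from 0.2 mg/day. Toxicity was graded by NCI CTC v3.0. During cycle 1, patients had weekly examination, blood pressure, full blood count, biochemistry and urinalysis, plus ECGs on days 1 and 8. DLT covered drug-related toxicity in cycle 1: grade ⩾3 toxicity, repeated grade 2 toxicity needing dose reduction, or <75% of planned dose given. The MTD was the highest dose with ≤1/6 patients having a DLT, and 12 more patients were treated at the MTD.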

[5] = 25 mg, eleven patients, high-fat meal vs overnight fast
[6] = 0.2–6.4 mg per day, 21 patients
[7] = treatment-related, 25 mg (n=24)
[8] = treatment-related, 0.2–6.4 mg (n=21)

SMILES: COc1cc2nccc(Oc3ccc(NC(=O)NC4CC4)c(Cl)c3)c2cc1C(N)=O [E7080]
- AUC ratio fed/fasted (90% CI) [1, 5]: 1.00 (90% CI 0.83–1.20)
- Cmax ratio fed/fasted (90% CI) [1, 5]: 0.98 (90% CI 0.73–1.31)
- tmax (median) ([1]; fasted group): 2.0 h
- tmax (median) ([1]; fed group): 5.0 h
- Objective response rate [2]: 59%
- Best response: Not evaluated, % ([3]; 25 mg per day, 24 patients): 0 (0) %
- Best response: Partial response, % ([3]; 25 mg per day, 24 patients): 13%
- Best response: Progressive disease, % ([3]; 25 mg per day, 24 patients): 8%
- Best response: Stable disease, % ([3]; 25 mg per day, 24 patients): 67%
- Best response: Not evaluated, % ([3]; 32 mg per day, 7 patients): 0 (0) %
- Best response: Partial response, % ([3]; 32 mg per day, 7 patients): 29%
- Best response: Progressive disease, % ([3]; 32 mg per day, 7 patients): 0 (0) %
- Best response: Stable disease, % ([3]; 32 mg per day, 7 patients): 43%
- Best response: Not evaluated, % [3, 6]: 5%
- Best response: Partial response, % [3, 6]: 0 (0) %
- Best response: Progressive disease, % [3, 6]: 24%
- Best response: Stable disease, % [3, 6]: 19%
- Best response: Not evaluated, % ([3]; 12–20 mg per day, 30 patients): 3%
- Best response: Partial response, % ([3]; 12–20 mg per day, 30 patients): 7%
- Best response: Progressive disease, % ([3]; 12–20 mg per day, 30 patients): 23%
- Best response: Stable disease, % ([3]; 12–20 mg per day, 30 patients): 50%
- Best response: Not evaluated, % ([3]; Total, 82 patients): 2 (2) %
- Best response: Partial response, % ([3]; Total, 82 patients): 9%
- Best response: Progressive disease, % ([3]; Total, 82 patients): 17%
- Best response: Stable disease, % ([3]; Total, 82 patients): 46%
- Clinical benefit (PR rate plus SD rate), % of patients ([3]; all doses): 55%
- Clinical benefit (PR rate plus SD rate), n patients ([3]; all doses): 45
- Patients with renal cancer with PR ([3]; of nine patients with renal cancer): Four
- Decrease in the sum of the longest tumour diameters ([3]; one patient with melanoma (largest decrease)): approximately 85%
- Overall reduction in tumour size (CT) ([3]; one patient with melanoma, after 32 weeks' treatment): 77%
- Overall reduction in tumour size (CT) ([3]; one patient with renal cancer, after 24 weeks' treatment): 51%
- Median progression-free survival (95% CI) ([3]; patients with melanoma, n=14): 217 days
- Median progression-free survival (95% CI) ([3]; patients with renal cancer, all dose cohorts, n=9): 477 days
- Dose modifications required, % of patients ([4]; all doses): 49%
- Dose modifications required, n patients ([4]; all doses): 40
- Dose reduction because of stomatitis, % of patients ([4]; all doses): 2%
- Haematological toxicities, % of patients ([4]; all grades, all doses): 7%
- Dose modifications required, % of patients ([4]; at the MTD of 25 mg): 54%
- Dose modifications required, n patients ([4]; at the MTD of 25 mg): 13
- Tolerability ([4]; doses up to 25 mg per day, oral, daily continuous dosing): well tolerated
- Maximum tolerated dose (MTD) ([4]; oral, once-daily continuous schedule, 28-day cycles): 25 mg
- Abdominal pain (all grades), n patients [4, 7]: 7
- Anorexia (all grades), % of patients [4, 7]: 21%
- Anorexia (all grades), n patients [4, 7]: 5
- Constipation (all grades), n patients [4, 7]: 8
- Diarrhoea (all grades), n patients [4, 7]: 12
- Dry skin (all grades), % of patients [4, 7]: 46%
- Dry skin (all grades), n patients [4, 7]: 11
- Dysphonia (all grades), % of patients [4, 7]: 46%
- Dysphonia (all grades), n patients [4, 7]: 11
- Fatigue (all grades), % of patients [4, 7]: 21%
- Fatigue (all grades), n patients [4, 7]: 5
- Headache (all grades), n patients [4, 7]: 7
- Hypertension (all grades), n patients [4, 7]: 15
- Hypertension Grade 1, % of patients [4, 7]: 4%
- Hypertension Grade 1, n patients [4, 7]: 1
- Hypertension Grade 2, % of patients [4, 7]: 46%
- Hypertension Grade 2, n patients [4, 7]: 11
- Hypertension Grade 3, % of patients [4, 7]: 13%
- Lethargy (all grades), % of patients [4, 7]: 38%
- Lethargy (all grades), n patients [4, 7]: 9
- Nausea (all grades), n patients [4, 7]: 14
- Proteinuria (all grades), n patients [4, 7]: 7
- Proteinuria Grade 1, % of patients [4, 7]: 0%
- Proteinuria Grade 1, n patients [4, 7]: 0
- Proteinuria Grade 2, % of patients [4, 7]: 21%
- Proteinuria Grade 2, n patients [4, 7]: 5
- Proteinuria Grade 3, % of patients [4, 7]: 8%
- Stomatitis (all grades), n patients [4, 7]: 15
- Vomiting (all grades), n patients [4, 7]: 8
- Abdominal pain (all grades), % of patients ([4]; treatment-related, 32 mg (n=7)): 0%
- Abdominal pain (all grades), n patients ([4]; treatment-related, 32 mg (n=7)): 0
- Anorexia (all grades), n patients ([4]; treatment-related, 32 mg (n=7)): 2
- Constipation (all grades), % of patients ([4]; treatment-related, 32 mg (n=7)): 14%
- Constipation (all grades), n patients ([4]; treatment-related, 32 mg (n=7)): 1
- Diarrhoea (all grades), n patients ([4]; treatment-related, 32 mg (n=7)): 4
- Dry skin (all grades), % of patients ([4]; treatment-related, 32 mg (n=7)): 14%
- Dry skin (all grades), n patients ([4]; treatment-related, 32 mg (n=7)): 1
- Dysphonia (all grades), n patients ([4]; treatment-related, 32 mg (n=7)): 3
- Fatigue (all grades), % of patients ([4]; treatment-related, 32 mg (n=7)): 14%
- Fatigue (all grades), n patients ([4]; treatment-related, 32 mg (n=7)): 1
- Headache (all grades), n patients ([4]; treatment-related, 32 mg (n=7)): 2
- Hypertension (all grades), n patients ([4]; treatment-related, 32 mg (n=7)): 4
- Hypertension Grade 1, n patients ([4]; treatment-related, 32 mg (n=7)): 2
- Hypertension Grade 2, % of patients ([4]; treatment-related, 32 mg (n=7)): 0%
- Hypertension Grade 2, n patients ([4]; treatment-related, 32 mg (n=7)): 0
- Hypertension Grade 3, n patients ([4]; treatment-related, 32 mg (n=7)): 2
- Lethargy (all grades), n patients ([4]; treatment-related, 32 mg (n=7)): 2
- Nausea (all grades), n patients ([4]; treatment-related, 32 mg (n=7)): 3
- Proteinuria (all grades), n patients ([4]; treatment-related, 32 mg (n=7)): 3
- Proteinuria Grade 1, % of patients ([4]; treatment-related, 32 mg (n=7)): 0%
- Proteinuria Grade 1, n patients ([4]; treatment-related, 32 mg (n=7)): 0
- Proteinuria Grade 2, % of patients ([4]; treatment-related, 32 mg (n=7)): 14%
- Proteinuria Grade 2, n patients ([4]; treatment-related, 32 mg (n=7)): 1
- Proteinuria Grade 3, n patients ([4]; treatment-related, 32 mg (n=7)): 2
- Stomatitis (all grades), n patients ([4]; treatment-related, 32 mg (n=7)): 4
- Vomiting (all grades), % of patients ([4]; treatment-related, 32 mg (n=7)): 14%
- Vomiting (all grades), n patients ([4]; treatment-related, 32 mg (n=7)): 1
- Abdominal pain (all grades), % of patients [4, 8]: 0%
- Abdominal pain (all grades), n patients [4, 8]: 0
- Anorexia (all grades), % of patients [4, 8]: 10%
- Anorexia (all grades), n patients [4, 8]: 2
- Constipation (all grades), % of patients [4, 8]: 10%
